A short description of data set [1]: Solubility of the compound. The class given is physicochemical.
For data set [2], the target named is T1, Polyunsaturated fatty acid lipoxygenase ALOX15 (Homo sapiens, UniProt P16050).
T1 sequence (P16050 whole entry): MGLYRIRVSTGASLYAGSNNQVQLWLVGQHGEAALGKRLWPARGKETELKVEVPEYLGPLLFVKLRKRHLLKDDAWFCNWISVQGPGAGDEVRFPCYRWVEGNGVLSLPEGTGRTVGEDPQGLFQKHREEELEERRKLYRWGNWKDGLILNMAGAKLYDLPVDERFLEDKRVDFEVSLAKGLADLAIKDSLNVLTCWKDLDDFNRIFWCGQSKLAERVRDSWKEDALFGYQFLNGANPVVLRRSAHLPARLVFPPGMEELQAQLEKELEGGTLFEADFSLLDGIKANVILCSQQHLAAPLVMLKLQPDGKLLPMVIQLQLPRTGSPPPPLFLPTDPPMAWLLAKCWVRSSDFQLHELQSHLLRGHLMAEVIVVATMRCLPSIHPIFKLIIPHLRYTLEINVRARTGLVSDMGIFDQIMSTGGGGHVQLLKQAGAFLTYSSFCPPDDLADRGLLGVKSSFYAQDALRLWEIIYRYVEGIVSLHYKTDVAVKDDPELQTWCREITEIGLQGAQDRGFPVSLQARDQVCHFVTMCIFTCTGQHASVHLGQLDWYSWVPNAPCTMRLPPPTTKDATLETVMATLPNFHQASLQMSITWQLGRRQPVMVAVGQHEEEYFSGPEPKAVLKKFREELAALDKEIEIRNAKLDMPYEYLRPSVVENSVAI
The experiment in a line: Inhibition of human N-terminal His6-tagged reticulocyte 15-lipoxygenase-1 after 15 mins by UV-vis spectrophotometer analysis. The note with it: for Ki: read-out: Ki(app).

Data set [3] concerns the target T2, Polyunsaturated fatty acid lipoxygenase ALOX15B (Homo sapiens, UniProt O15296).
T2 sequence (O15296 whole entry): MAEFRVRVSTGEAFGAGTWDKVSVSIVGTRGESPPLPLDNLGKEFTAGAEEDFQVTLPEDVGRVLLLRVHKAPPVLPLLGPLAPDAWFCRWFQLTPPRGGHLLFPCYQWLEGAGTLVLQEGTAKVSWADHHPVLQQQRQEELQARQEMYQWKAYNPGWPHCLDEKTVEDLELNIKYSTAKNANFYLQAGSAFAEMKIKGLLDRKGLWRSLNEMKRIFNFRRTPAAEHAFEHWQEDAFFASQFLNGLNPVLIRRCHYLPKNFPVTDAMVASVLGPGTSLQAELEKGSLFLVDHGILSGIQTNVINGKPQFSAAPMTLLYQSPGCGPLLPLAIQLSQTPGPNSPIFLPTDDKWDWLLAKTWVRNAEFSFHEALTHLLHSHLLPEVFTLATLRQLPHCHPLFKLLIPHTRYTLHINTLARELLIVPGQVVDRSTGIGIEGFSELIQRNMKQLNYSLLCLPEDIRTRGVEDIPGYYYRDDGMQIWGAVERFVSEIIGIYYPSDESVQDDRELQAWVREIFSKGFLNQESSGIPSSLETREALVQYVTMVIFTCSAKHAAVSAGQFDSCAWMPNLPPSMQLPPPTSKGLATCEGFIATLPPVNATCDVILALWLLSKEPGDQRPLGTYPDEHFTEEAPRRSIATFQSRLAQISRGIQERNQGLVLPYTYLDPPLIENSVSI
Nature of the data set: Inhibition of human N-terminal His6-tagged epithelial 15-lipoxygenase-2 after 15 mins by UV-vis spectrophotometer analysis.

The target of data set [4] is T3, Polyunsaturated fatty acid lipoxygenase ALOX12 (Homo sapiens, UniProt P18054).
T3 sequence (P18054 whole entry): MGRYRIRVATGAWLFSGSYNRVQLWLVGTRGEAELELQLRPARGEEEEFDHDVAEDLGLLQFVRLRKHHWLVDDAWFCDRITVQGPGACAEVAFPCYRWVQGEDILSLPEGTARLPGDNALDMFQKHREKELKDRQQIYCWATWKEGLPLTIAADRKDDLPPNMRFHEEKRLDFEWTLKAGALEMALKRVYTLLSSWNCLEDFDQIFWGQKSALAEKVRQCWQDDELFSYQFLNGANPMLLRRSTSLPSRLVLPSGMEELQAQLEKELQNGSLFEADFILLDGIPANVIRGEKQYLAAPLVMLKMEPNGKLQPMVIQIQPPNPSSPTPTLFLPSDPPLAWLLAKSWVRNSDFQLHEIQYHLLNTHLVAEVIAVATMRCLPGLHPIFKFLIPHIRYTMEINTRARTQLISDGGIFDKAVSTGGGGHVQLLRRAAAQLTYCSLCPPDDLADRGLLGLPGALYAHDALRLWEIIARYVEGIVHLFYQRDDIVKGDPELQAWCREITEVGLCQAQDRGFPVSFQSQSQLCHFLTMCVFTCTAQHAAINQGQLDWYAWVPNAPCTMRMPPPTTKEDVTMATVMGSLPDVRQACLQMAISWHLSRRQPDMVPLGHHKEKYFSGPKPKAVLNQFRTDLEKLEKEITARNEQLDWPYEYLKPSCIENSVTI
Nature of the data set: Inhibition of human N-terminal His6-tagged platelet 12-lipoxygenase after 15 mins by UV-vis spectrophotometer analysis.

Data set [5] deals with T4, Polyunsaturated fatty acid 5-lipoxygenase (Homo sapiens, UniProt P09917).
T4 sequence (P09917 whole entry): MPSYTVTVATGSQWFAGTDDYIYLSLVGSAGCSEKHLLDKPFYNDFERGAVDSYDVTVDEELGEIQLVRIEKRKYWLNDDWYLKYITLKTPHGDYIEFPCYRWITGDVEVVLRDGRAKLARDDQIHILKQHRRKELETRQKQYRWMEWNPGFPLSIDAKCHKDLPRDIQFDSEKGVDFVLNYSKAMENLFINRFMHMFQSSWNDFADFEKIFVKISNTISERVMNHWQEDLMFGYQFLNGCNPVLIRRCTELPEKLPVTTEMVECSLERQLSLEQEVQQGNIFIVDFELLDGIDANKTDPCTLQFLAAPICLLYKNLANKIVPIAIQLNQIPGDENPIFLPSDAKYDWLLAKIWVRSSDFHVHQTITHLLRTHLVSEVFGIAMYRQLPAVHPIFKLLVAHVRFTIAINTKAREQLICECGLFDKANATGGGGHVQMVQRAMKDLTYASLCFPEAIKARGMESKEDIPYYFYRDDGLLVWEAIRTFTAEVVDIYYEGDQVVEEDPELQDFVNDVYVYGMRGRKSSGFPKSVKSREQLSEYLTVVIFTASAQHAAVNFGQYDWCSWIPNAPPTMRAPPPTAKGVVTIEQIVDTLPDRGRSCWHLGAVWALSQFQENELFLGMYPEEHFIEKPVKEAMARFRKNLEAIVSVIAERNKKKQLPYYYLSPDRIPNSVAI
The experiment in a line: Inhibition of human 5-lipoxygenase after 15 mins by UV-vis spectrophotometer analysis.

Data set [6] in a line: Selectivity ratio of IC50 for ovine COX1 over IC50 for human N-terminal His6-tagged reticulocyte 15-lipoxygenase-1. Summed up:
(§1)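 COX inhibition: ~2 μg ovine COX-1 or human COX-2 preincubated 20 min with inhibitor, then added to 0.1 M Tris-HCl pH 8.0, 5 mM EDTA, 2 mM phenol, 1 μM hematin, 100 μM arachidonic acid at 37 °C; oxygen consumption via oxygen electrode; ibuprofen and DMSO as controls.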

The species named for data set [7] is Homo sapiens. Nature of the data set: Selectivity ratio of IC50 for human COX2 over IC50 for human N-terminal His6-tagged reticulocyte 15-lipoxygenase-1. Summed up:
as §1

For data set [8], the species on record is Homo sapiens. The experiment in a line: Selectivity ratio of IC50 for human N-terminal His6-tagged epithelial 15-lipoxygenase-2 over IC50 for human N-terminal His6-tagged reticulocyte 15-lipoxygenase-1.
Data set [9] is filed under the species Homo sapiens. The experiment in a line: Selectivity ratio of IC50 for human N-terminal His6-tagged platelet 12-lipoxygenase over IC50 for human N-terminal His6-tagged reticulocyte 15-lipoxygenase-1.
Data set [10] is filed under the species Homo sapiens. The experiment in a line: Selectivity ratio of IC50 for human 5-lipoxygenase over IC50 for human N-terminal His6-tagged reticulocyte 15-lipoxygenase-1.
The subject of data set [11] is Radical scavenging activity. Nature of the data set: Antioxidant activity assessed as DPPH free radical scavenging activity at 5 uM. The class given is functional.
Data set [12] concerns the target T1, Polyunsaturated fatty acid lipoxygenase ALOX15. Nature of the data set: Inhibition of human N-terminal His6-tagged reticulocyte 15-lipoxygenase-1 catalytic site assessed as 15-HPETE formation by Michaelis-Menten equation analysis.
For data set [13] the target is unchanged. Nature of the data set: Inhibition of human N-terminal His6-tagged reticulocyte 15-lipoxygenase-1 allosteric site assessed as 15-HPETE formation by Michaelis-Menten equation analysis.

Here are results for 9 compounds from ChEMBL document CHEMBL1268899, “Discovery of potent and selective inhibitors of human reticulocyte 15-lipoxygenase-1” (J Med Chem, 2010).

Molecules are shown by their SMILES. The source made the active and inactive calls. The rule behind the calls is not given here. Bounds are passed on as bounds.

As for `O=C(CCC#CCSc1nnc(-c2cccc3ccccc23)o1)c1ccccc1`, in data set [1], the solubility entry was “Insoluble”.

For `O=C(OCC#CCSc1nnc(-c2cccc3ccccc23)o1)c1ccccc1`, the concentration for half-maximal inhibition (IC50) was under 0.01 µM in data set [2], over 100 µM in data set [3], over 100 µM in [4] and over 20 µM in data set [5]. In addition, the Ki in data set [2] was under 0.01 µM. Also, the Ratio IC50 in data set [6] is over 7500; in the data set filed under Homo sapiens [7] it was over 7500; in the data set filed under Homo sapiens [8], over 7500; in the data set listed under Homo sapiens [9], over 7500; in the data set filed under Homo sapiens [10], over 2000.

Regarding `O=C(OCC#CCSc1nnc(-c2cccc3ccccc23)o1)c1sc2ccccc2c1Cl`, the outcome in [11] was inactive.

Turning to `O=C(OCC#CCSc1nnc(-c2cccc3ccccc23)o1)c1cnc[nH]1`, the Ki was found to be 1.4 µM in data set [2], 0.87 µM in data set [12] and 8.1 µM in data set [13].

In the case of `O=C(OCC#CCSc1nnc(-c2ccc(Cl)cc2)o1)c1ccc(F)cc1`, the IC50 was under 0.01 µM in data set [2], over 100 µM in data set [3], over 100 µM in data set [4] and over 75 µM in [5]. Moreover, in [2], the Ki was under 0.01 µM. Further, the Ratio IC50 (in data set [6]; in the data set filed under Homo sapiens [7]; in the data set filed under Homo sapiens [8]; in the data set filed under Homo sapiens [9]; in the data set filed under Homo sapiens [10]) was over 7500 throughout.

In the case of `O=C(OCC#CCSc1nnc(-c2cccc3ccccc23)o1)c1cc2ccccc2s1`, the half-inhibitory concentration (IC50) in [2] is under 0.01 µM; in data set [3], over 100 µM; in data set [4] it was over 100 µM; in data set [5], over 75 µM. Moreover, in data set [2], the Ki is under 0.01 µM. Further, the Ratio IC50 (in [6]; in the data set listed under Homo sapiens [7]; in the data set listed under Homo sapiens [8]; in the data set filed under Homo sapiens [9]; in the data set filed under Homo sapiens [10]) was over 7500 each time.

Regarding `O=C(OCC#CCSc1nnc(-c2cc3ccccc3cc2O)o1)c1ccc(F)cc1`, in [1], the solubility entry is “Insoluble”.

As to `O=C(OCC#CCSc1nnc(-c2cccc3ccccc23)o1)c1csc2ccccc12`, the Ki in data set [2] is under 0.01 µM. Further, the result in data set [11] was inactive.

`O=C(OCC#CCSc1nnc(-c2cccc3ccccc23)s1)c1cccs1`: the solubility entry in data set [1] is “Insoluble”.
